Series [1] relates to PC-3. The experiment in a line: Cytotoxicity against human PC3 cells after 48 hrs by SRB assay. In kind it is functional, cell-based. Particulars: PC-3, 48 h. The method, boiled down: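 Second-stage NCI-60 panel run by the NCI Developmental Therapeutics Program, covering nine tumour subpanels. Five concentrations were tested: 0.01, 0.1, 1, 10 and 100 μM. Percentage growth at each level was plotted against log10 drug concentration. GI50, TGI and LC50 were read from these dose-response curves. Subpanel MID values were divided into the full-panel MID to give selectivity ratios.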
On the technique in general: In SRB staining, fixed cells bind dye roughly in proportion to their protein.

For series [2], the system named is DU-145. The experiment in a line: Cytotoxicity against human DU145 cells after 72 hrs by MTT assay. In kind it is functional, cell-based. As to conditions: DU-145, 72 h. The method, boiled down: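 DU-145 cells grown in RPMI-1640 with 5% heat-inactivated fetal calf serum at 37 °C, 5% CO2. About 2×10^3 cells per well were seeded and incubated for 24 h. Compounds were dissolved in DMSO freshly and diluted into medium (vehicle 0.1% DMSO), then cells were exposed for 72 h. MTT was added for 3 h at 37 °C and absorbance read at 570 nm.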
In general terms: Tetrazolium dyes change colour on reduction, which living cells bring about.

The nature of series [3]: Cytotoxicity against human WPMY-1cells assessed as survival rate after 72 hrs by MTT assay. In kind it is cell-based. As to conditions: wpmy-1, 72 h. The method, boiled down: (§1)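 About 2×10^3 cells/well preincubated 24 h at 37 °C, 5% CO2. Compound freshly dissolved in DMSO, diluted into complete medium and added at various concentrations (vehicle 0.1% DMSO) for 72 h. MTT added for 3 h at 37 °C, absorbance read at 570 nm, survival rate derived.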

A short description of series [4]: Cytotoxicity against human SV-HUC1 cells assessed as survival rate after 72 hrs by MTT assay. The series is classed as cell-based. As to conditions: sv-huc1, 72 h. The method, boiled down:
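SV-HUC-1 cells grown in Ham's F-12K with 5% heat-inactivated fetal calf serum, 37 °C, 5% CO2. About 2×10^3 cells/well plated for 24 h, then a range of compound concentrations (DMSO stock diluted into medium; vehicle 0.1% DMSO) for 72 h. MTT added for 3 h at 37 °C; absorbance 570 nm.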

Series [5] in a line: Cytotoxicity against human RWPE1 cells assessed as survival rate after 72 hrs by MTT assay. In kind it is cell-based, RWPE-1. As to conditions: rwpe-1, 72 h. The method, boiled down: as §1

Where only a bound is given, the exact number is not on record here.

For orientation: IC50 means the concentration that gives 50% inhibition. As for `CCCSc1cc2c(c3nsnc13)C(=O)c1ccccc1C2=O`, the IC50 was 5.39 µM in series [1] and 2.55 µM in series [2].
As for `CC(C)c1ccccc1Sc1cc2c(c3nsnc13)C(=O)c1ccccc1C2=O`, the IC50 in series [1] is above 15 µM; in series [2], 14.6 µM.
For `O=C1c2ccccc2C(=O)c2c1cc(SCCc1ccccc1)c1nsnc21` the same measures were above 15 µM and 9.65 µM.
For `CCc1ccc(Sc2cc3c(c4nsnc24)C(=O)c2ccccc2C3=O)cc1` the same measures were 7.5 µM and 2.52 µM.
For `O=C1c2ccccc2C(=O)c2c1cc(Sc1ccccc1F)c1nsnc21` the same measures were above 15 µM and 7.64 µM.
As to `O=C1c2ccccc2C(=O)c2c1cc(SCc1ccccc1Cl)c1nsnc21`, the IC50 in series [1] amounted to 5.48 µM; in series [2] it was 6.38 µM.
Turning to `O=C1c2ccccc2C(=O)c2c1cc(Sc1cc(Cl)c(Cl)cc1Cl)c1nsnc21`, the IC50 in series [1] and in series [2] was above 15 µM throughout.
Take `CC(C)(C)c1ccc(CSc2cc3c(c4nsnc24)C(=O)c2ccccc2C3=O)cc1`: the half-maximal inhibitory concentration (IC50) turned out to be 9.5 µM in series [1] and 3.66 µM in series [2].
For `O=C1c2ccccc2C(=O)c2c1cc(Sc1cccc(Br)c1)c1nsnc21` the same measures were 12.4 µM and 10.7 µM.
`COc1cccc2c1C(=O)c1c(O)c3c(c(O)c1C2=O)C[C@@](O)(C(=O)CO)C[C@@H]3O[C@H]1C[C@H](N)[C@H](O)[C@H](C)O1` [DOXORUBICIN]: the Activity entry in series [3], in series [4] and in series [5] was “Toxic” in each case.
Consider `Cc1cccc(Sc2cc3c(c4nsnc24)C(=O)c2ccccc2C3=O)c1`, for which the IC50 in series [1] and in series [2] was above 15 µM throughout.
With `Cc1ccc(C)c(Sc2cc3c(c4nsnc24)C(=O)c2ccccc2C3=O)c1`, the IC50 in series [1] is 7.44 µM; in series [2], 12 µM.
For `O=C1c2ccccc2C(=O)c2c1cc(Sc1ccccc1Cl)c1nsnc21` the same measures were above 15 µM and above 15 µM.
For `O=C1c2ccccc2C(=O)c2c1cc(Sc1cccc(F)c1)c1nsnc21` the same measures were 8.82 µM and 12.7 µM.
On the same counts, the results for `CCc1ccccc1Sc1cc2c(c3nsnc13)C(=O)c1ccccc1C2=O` are above 15 µM and above 15 µM.
Consider `Cc1ccc(Sc2cc3c(c4nsnc24)C(=O)c2ccccc2C3=O)cc1`, for which the 50% inhibitory concentration (IC50) in series [1] and in series [2] was above 15 µM throughout.
As to `Cc1ccc(Sc2cc3c(c4nsnc24)C(=O)c2ccccc2C3=O)cc1C`, the IC50 in series [1] was above 15 µM; in series [2], 14.1 µM.
On the same counts, the results for `CC(C)(C)c1ccc(Sc2cc3c(c4nsnc24)C(=O)c2ccccc2C3=O)cc1` are above 15 µM and 8.38 µM.
For `O=C1c2ccccc2C(=O)c2c1cc(Sc1ccc(Br)cc1)c1nsnc21`, the IC50 in series [1] was above 15 µM; in series [2], 13.3 µM.
On the same counts, the results for `CC(C)c1ccc(Sc2cc3c(c4nsnc24)C(=O)c2ccccc2C3=O)cc1` are above 15 µM and 13.8 µM.
On the same counts, the results for `O=C1c2ccccc2C(=O)c2c1cc(Sc1ccc(F)cc1)c1nsnc21` are 6.7 µM and 11.1 µM.
In the case of `COc1ccccc1Sc1cc2c(c3nsnc13)C(=O)c1ccccc1C2=O`, the IC50 in series [1] was above 15 µM; in series [2], 12.9 µM.

The values above are taken from ChEMBL document CHEMBL3621107, “Ring fusion strategy for synthesis and lead optimization of sulfur-substituted anthra[1,2-c][1,2,5]thiadiazole-6,11-dione derivatives as promising scaffold of antitumor agents” (Eur J Med Chem, 2015).
